As usually defined, the Kd is the free concentration of one partner at which half of the binding sites on the other are occupied at equilibrium, for simple one-to-one binding.

Like-named read-outs stand apart in the source and are kept apart here.

The assay has as its target T1, ENT1 (Mus musculus, UniProt Q9JIM1).
T1 sequence (Q9JIM1 1-460): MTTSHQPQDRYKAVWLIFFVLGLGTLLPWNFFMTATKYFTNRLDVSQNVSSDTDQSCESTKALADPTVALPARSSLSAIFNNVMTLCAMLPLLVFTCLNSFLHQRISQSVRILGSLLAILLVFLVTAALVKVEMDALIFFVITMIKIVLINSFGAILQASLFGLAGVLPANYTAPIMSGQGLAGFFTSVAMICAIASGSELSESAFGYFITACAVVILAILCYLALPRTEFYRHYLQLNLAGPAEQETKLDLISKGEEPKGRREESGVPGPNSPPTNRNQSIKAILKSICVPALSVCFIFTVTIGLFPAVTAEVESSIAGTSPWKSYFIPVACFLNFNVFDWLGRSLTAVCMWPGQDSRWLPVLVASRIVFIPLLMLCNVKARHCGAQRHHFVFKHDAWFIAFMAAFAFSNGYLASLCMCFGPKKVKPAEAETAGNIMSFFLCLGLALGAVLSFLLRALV
It is filed as binding. Particulars: striatum; for Kd: read-out: KD (affinity). In short, it runs like this:
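Striata from 12-month-old heterozygous zQ175 and WT littermate mice were homogenized in 50 mM Tris-HCl pH 7.4 with protease inhibitors, then membranes were pelleted at 100,000 g (45 min, 4°C) and washed twice. Membranes (0.2 mg protein/ml) were incubated with increasing [3H]NBTI in 50 mM Tris-HCl pH 7.4 with 2 I.U./ml adenosine deaminase. Unlabeled NBTI defined non-specific binding. Bound ligand was separated by rapid filtration and counted by scintillation. n = 8–10/group, means ± S.E.M.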

Consider `O=[N+]([O-])c1ccc(CSc2ncnc3c2ncn3[C@@H]2O[C@H](CO)[C@@H](O)[C@H]2O)cc1` [[^3H]NBTI, [^3H]-S-(4-Nitrobenzyl)-6-thioinosine], for which, under “WT littermates of zQ175 mice”, the “Bmax (number of binding sites)” value is reported as 0.27 ± 0.03 pmol/mg of protein and the Kd turned out to be 0.11 ± 0.01 nM. For the same compound, for the setting “zQ175 mice (HET, 12-month old)”, the Kd was determined as 0.11 ± 0.03 nM and the “Bmax (number of binding sites)” value is 0.35 ± 0.02 pmol/mg protein.

(Values after paper PMC5102769 (Neurobiology of disease, 2016).)
